Laboratory results from ChEMBL document CHEMBL1275392, “Assessment of chemoselective neoglycosylation methods using chlorambucil as a model” (2010).

Assays:
A549 = assay: Growth inhibition of human A549 cells expressing p53 after 7 days by celltiter-glo assay; type: functional; conditions: A549, 168 h
SK-OV-3 = assay: Growth inhibition of human SKOV3 cells after 7 days by celltiter-glo assay; type: functional; conditions: SK-OV-3, 168 h
MCF7 = assay: Growth inhibition of human MCF7 cells after 7 days by celltiter-glo assay; type: functional; conditions: MCF7, 168 h
[1] = Growth inhibition of human p53 deficient Hep3B cells after 7 days by celltiter-glo assay; type: functional, Hep 3B2; conditions: 168 h
Summary of the method: (§1)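 Cells seeded at 500 per well in 384-well plates. Compounds came from 30 mM DMSO stocks, serially diluted and tested in quadruplicate. Incubation was 7 d at 37 °C under 5% CO2. Calcein AM (10 μM) and EthD-1 were added, followed by a fluorescence read. CellTiter-Glo lysis was then done for 10 min at room temperature, with a luminescence read. GI50 came from curve fitting.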

DU-145 = assay: Growth inhibition of human DU145 cells after 7 days by celltiter-glo assay; type: functional; conditions: DU-145, 168 h
SF-268 = assay: Growth inhibition of human SF268 cells after 7 days by celltiter-glo assay; type: functional; conditions: SF-268, 168 h
HT-29 = assay: Growth inhibition of human HT-29 cells after 7 days by celltiter-glo assay; type: functional; conditions: HT-29, 168 h
HCT-15 = assay: Growth inhibition of human HCT15 cells after 7 days by celltiter-glo assay; type: functional; conditions: HCT-15, 168 h
[2] = Growth inhibition of human p53 deficient H1299 cells after 7 days by celltiter-glo assay; type: functional; conditions: NCI-H1299, 168 h; summary of the method: as §1
NCI-H460 = assay: Growth inhibition of human NCI-H460 cells after 7 days by celltiter-glo assay; type: functional; conditions: NCI-H460, 168 h

For `CON(CCCc1ccc(N(CCCl)CCCl)cc1)C1OC[C@H](O)[C@H](O)[C@H]1O` (stereo not given in full), the GI50 (A549) was 2.3 µM, the GI50 (SK-OV-3) was 2.2 µM and the GI50 (MCF7) was 5.4 µM. For the same compound, the GI50 [1] was 1.9 µM, the GI50 (DU-145) was 3.6 µM and the GI50 (SF-268) was 1.9 µM. For the same compound, the GI50 (HT-29) was 1.9 µM, the GI50 (HCT-15) was 1 µM and the GI50 [2] was 0.84 µM. The GI50 (NCI-H460) was 6.1 µM.

For `CON(CCCc1ccc(N(CCCl)CCCl)cc1)C1O[C@H](C(=O)O)[C@H](O)[C@H](O)[C@H]1NC(C)=O` (stereo not given in full), the GI50 (A549) was 22 µM, the GI50 (SK-OV-3) was 11 µM and the GI50 (MCF7) was 4.4 µM. The GI50 [1] was 11.8 µM, the GI50 (DU-145) was 16.7 µM and the GI50 (SF-268) was 4.2 µM. For the same compound, the GI50 (HT-29) was 12 µM, the GI50 (HCT-15) was 19.1 µM and the GI50 [2] was 3.8 µM. The GI50 (NCI-H460) was 42 µM.

In the case of `CON(CCCc1ccc(N(CCCl)CCCl)cc1)C1C[C@@H](O)[C@@H](O)CO1` (stereo not given in full), the GI50 (A549) is reported as 2.5 µM, the GI50 (SK-OV-3) is reported as 2.2 µM and the GI50 (MCF7) is reported as 1.3 µM. The GI50 [1] was 2.5 µM, the GI50 (DU-145) was 3.3 µM and the GI50 (SF-268) was 2 µM. The GI50 (HT-29) was 2.3 µM, the GI50 (HCT-15) was 2.2 µM and the GI50 [2] was 3.9 µM. The GI50 (NCI-H460) was 5.2 µM.

`CON(CCCc1ccc(N(CCCl)CCCl)cc1)[C@@H]1OC[C@@H](O)[C@H](O)[C@H]1O` showed a GI50 (A549) of 2.3 µM, a GI50 (SK-OV-3) of 2.2 µM and a GI50 (MCF7) of 0.91 µM. The GI50 [1] was 1.5 µM, the GI50 (DU-145) was 2.3 µM and the GI50 (SF-268) was 1.4 µM. For the same compound, the GI50 (HT-29) was 1.6 µM, the GI50 (HCT-15) was 0.9 µM and the GI50 [2] was 0.83 µM. For the same compound, the GI50 (NCI-H460) was 4.5 µM.

`CON(CCCc1ccc(N(CCCl)CCCl)cc1)C1O[C@@H](CO)[C@H](O)[C@@H](O)[C@H]1O` (stereo not given in full) showed a GI50 (A549) of 4.1 µM, a GI50 (SK-OV-3) of 2.9 µM and a GI50 (MCF7) of 2.2 µM. The GI50 [1] was 3.7 µM, the GI50 (DU-145) was 4.9 µM and the GI50 (SF-268) was 2 µM. It also gave a GI50 (HT-29) of 3.4 µM, a GI50 (HCT-15) of 2.2 µM and a GI50 [2] of 1.2 µM. For the same compound, the GI50 (NCI-H460) was 9.8 µM.

In the case of `CON(CCCc1ccc(N(CCCl)CCCl)cc1)C1O[C@H](C)[C@H](O)[C@H](O)[C@H]1O` (stereo not given in full), the GI50 (A549) is reported as 9.6 µM, the GI50 (SK-OV-3) is reported as 1.7 µM and the GI50 (MCF7) is reported as 3 µM. It also gave a GI50 [1] of 2.6 µM, a GI50 (DU-145) of 4.1 µM and a GI50 (SF-268) of 1.7 µM. The GI50 (HT-29) was 6.7 µM, the GI50 (HCT-15) was 0.82 µM and the GI50 [2] was 3.5 µM. For the same compound, the GI50 (NCI-H460) was 5.9 µM.

In the case of `CON(CCCc1ccc(N(CCCl)CCCl)cc1)C1OC[C@H](O)[C@H](O)[C@@H]1O` (stereo not given in full), the GI50 (A549) is reported as 2.4 µM, the GI50 (SK-OV-3) is reported as 2 µM and the GI50 (MCF7) is reported as 0.97 µM. It also gave a GI50 [1] of 2.4 µM, a GI50 (DU-145) of 3.7 µM and a GI50 (SF-268) of 2.1 µM. It also gave a GI50 (HT-29) of 2.2 µM, a GI50 (HCT-15) of 2.1 µM and a GI50 [2] of 3.3 µM. The GI50 (NCI-H460) was 5.7 µM.

Work on `CON(CCCc1ccc(N(CCCl)CCCl)cc1)[C@H]1C[C@@H](O)[C@H](O)[C@@H](CO)O1` yielded a GI50 (A549) of 3.1 µM, a GI50 (SK-OV-3) of 1.12 µM and a GI50 (MCF7) of 5.4 µM. It also gave a GI50 [1] of 3.7 µM, a GI50 (DU-145) of 4.3 µM and a GI50 (SF-268) of 2.5 µM. For the same compound, the GI50 (HT-29) was 1.2 µM, the GI50 (HCT-15) was 0.7 µM and the GI50 [2] was 0.58 µM. It also gave a GI50 (NCI-H460) of 5.4 µM.

With `CON(CCCc1ccc(N(CCCl)CCCl)cc1)[C@@H]1O[C@H](CO)[C@@H](O)[C@H](F)[C@H]1O` the GI50 (A549) was 3 µM, the GI50 (SK-OV-3) was 2.2 µM and the GI50 (MCF7) was 7 µM. For the same compound, the GI50 [1] was 3.2 µM, the GI50 (DU-145) was 4.1 µM and the GI50 (SF-268) was 2.2 µM. For the same compound, the GI50 (HT-29) was 2.6 µM, the GI50 (HCT-15) was 1.2 µM and the GI50 [2] was 1.3 µM. The GI50 (NCI-H460) was 7.1 µM.

`O=C(CCCc1ccc(N(CCCl)CCCl)cc1)NN[C@@H]1OC[C@@H](O)[C@H](O)[C@H]1O` gave a GI50 (A549) of 14.8 µM, a GI50 (SK-OV-3) of 12 µM and a GI50 (MCF7) of 4.5 µM. It also gave a GI50 [1] of 5.5 µM, a GI50 (DU-145) of 19 µM and a GI50 (SF-268) of 2.5 µM. It also gave a GI50 (HT-29) of 7.2 µM, a GI50 (HCT-15) of over 100 µM and a GI50 [2] of 3.9 µM. For the same compound, the GI50 (NCI-H460) was 26 µM.

Compound `O=C(CCCc1ccc(N(CCCl)CCCl)cc1)N/N=C/[C@@H](O)[C@H](O)CO` has a GI50 (A549) of 7.5 µM, a GI50 (SK-OV-3) of 6.2 µM and a GI50 (MCF7) of 4.2 µM. For the same compound, the GI50 [1] was 4.1 µM, the GI50 (DU-145) was 9.5 µM and the GI50 (SF-268) was 2.6 µM. The GI50 (HT-29) was 4.8 µM, the GI50 (HCT-15) was 7.3 µM and the GI50 [2] was 2.6 µM. It also gave a GI50 (NCI-H460) of 10.8 µM.

For `CON(CCCc1ccc(N(CCCl)CCCl)cc1)[C@@H]1O[C@H](CO)[C@@H](O)[C@H](O[C@H](C)C(=O)O)[C@H]1NC(C)=O`, the GI50 (A549) was 8.6 µM, the GI50 (SK-OV-3) was 7 µM and the GI50 (MCF7) was 4.5 µM. For the same compound, the GI50 [1] was 8 µM, the GI50 (DU-145) was 8.9 µM and the GI50 (SF-268) was 4.1 µM. It also gave a GI50 (HT-29) of 6.3 µM, a GI50 (HCT-15) of 3.1 µM and a GI50 [2] of 2.4 µM. It also gave a GI50 (NCI-H460) of 13.1 µM.

`CON(CCCc1ccc(N(CCCl)CCCl)cc1)C1OC[C@@H](O)[C@H](O)[C@@H]1O` (stereo not given in full) gave a GI50 (A549) of 2.3 µM, a GI50 (SK-OV-3) of 1.8 µM and a GI50 (MCF7) of 1 µM. For the same compound, the GI50 [1] was 2.5 µM, the GI50 (DU-145) was 3.6 µM and the GI50 (SF-268) was 1.6 µM. The GI50 (HT-29) was 2 µM, the GI50 (HCT-15) was 0.79 µM and the GI50 [2] was 0.76 µM. It also gave a GI50 (NCI-H460) of 5.2 µM.
